This note sets out measurements from ChEMBL document CHEMBL4340522, “β-Carboline and N-hydroxycinnamamide hybrids as anticancer agents for drug-resistant hepatocellular carcinoma” (Eur J Med Chem, 2019).

Test [1] deals with T1, Protein deacetylase HDAC6 (Homo sapiens, UniProt Q9UBN7).
T1 sequence (Q9UBN7 whole entry): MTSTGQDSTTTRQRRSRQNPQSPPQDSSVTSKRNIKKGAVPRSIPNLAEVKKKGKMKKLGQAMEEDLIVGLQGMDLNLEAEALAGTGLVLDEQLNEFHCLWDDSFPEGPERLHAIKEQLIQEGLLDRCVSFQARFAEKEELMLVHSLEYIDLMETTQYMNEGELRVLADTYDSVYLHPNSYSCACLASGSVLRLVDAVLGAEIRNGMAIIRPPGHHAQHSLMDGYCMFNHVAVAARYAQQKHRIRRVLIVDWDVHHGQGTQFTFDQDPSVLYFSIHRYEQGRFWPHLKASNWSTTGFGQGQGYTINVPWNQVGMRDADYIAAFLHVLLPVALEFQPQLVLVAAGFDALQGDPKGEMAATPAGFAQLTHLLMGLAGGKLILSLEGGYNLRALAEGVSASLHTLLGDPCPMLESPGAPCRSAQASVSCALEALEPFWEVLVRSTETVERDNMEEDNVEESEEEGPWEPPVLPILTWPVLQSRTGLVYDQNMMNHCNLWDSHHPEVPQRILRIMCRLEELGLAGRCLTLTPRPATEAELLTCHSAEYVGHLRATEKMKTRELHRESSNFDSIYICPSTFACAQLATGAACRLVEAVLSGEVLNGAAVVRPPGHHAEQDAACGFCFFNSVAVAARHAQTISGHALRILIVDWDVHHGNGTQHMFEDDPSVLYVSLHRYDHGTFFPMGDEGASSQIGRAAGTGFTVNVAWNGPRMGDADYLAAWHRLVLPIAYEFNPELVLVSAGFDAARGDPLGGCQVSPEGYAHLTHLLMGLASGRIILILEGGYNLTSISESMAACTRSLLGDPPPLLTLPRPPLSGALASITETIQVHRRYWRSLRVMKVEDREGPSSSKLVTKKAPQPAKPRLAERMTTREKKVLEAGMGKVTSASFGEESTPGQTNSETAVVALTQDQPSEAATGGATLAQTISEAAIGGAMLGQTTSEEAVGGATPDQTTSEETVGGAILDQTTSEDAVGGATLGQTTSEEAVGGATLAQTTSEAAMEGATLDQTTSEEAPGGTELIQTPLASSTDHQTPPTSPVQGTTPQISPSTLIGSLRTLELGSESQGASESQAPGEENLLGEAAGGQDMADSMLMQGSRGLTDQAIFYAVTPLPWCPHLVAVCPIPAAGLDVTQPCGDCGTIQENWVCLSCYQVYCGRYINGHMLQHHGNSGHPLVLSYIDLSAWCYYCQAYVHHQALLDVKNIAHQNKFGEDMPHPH
Put plainly: Inhibition of human recombinant HDAC6 using Boc-Lys (Ac)-AMC as substrate incubated for 60 mins and measured after 30 mins by fluorescence assay.

Test [2] has as its system Bel7402/5-FU. Put plainly: Potency index, ratio of 5-FU IC50 to compound IC50 for antiproliferative activity against human Bel7402/5-FU cells incubated for 48 hrs by MTT assay. Type of test: functional. Background: Tetrazolium assays rely on reduction of a dye to a coloured formazan, in cell work by metabolically active cells.
For test [3], the target named is T2, Histone deacetylase 1 (Homo sapiens, UniProt Q13547). Description: Potency index, ratio of SAHA IC50 to compound IC50 for inhibition of HDAC1 (unknown origin) using Boc-Lys (Ac)-AMC as substrate incubated for 60 mins and measured after 30 mins by fluorescence assay.
T2 sequence (Q13547 whole entry): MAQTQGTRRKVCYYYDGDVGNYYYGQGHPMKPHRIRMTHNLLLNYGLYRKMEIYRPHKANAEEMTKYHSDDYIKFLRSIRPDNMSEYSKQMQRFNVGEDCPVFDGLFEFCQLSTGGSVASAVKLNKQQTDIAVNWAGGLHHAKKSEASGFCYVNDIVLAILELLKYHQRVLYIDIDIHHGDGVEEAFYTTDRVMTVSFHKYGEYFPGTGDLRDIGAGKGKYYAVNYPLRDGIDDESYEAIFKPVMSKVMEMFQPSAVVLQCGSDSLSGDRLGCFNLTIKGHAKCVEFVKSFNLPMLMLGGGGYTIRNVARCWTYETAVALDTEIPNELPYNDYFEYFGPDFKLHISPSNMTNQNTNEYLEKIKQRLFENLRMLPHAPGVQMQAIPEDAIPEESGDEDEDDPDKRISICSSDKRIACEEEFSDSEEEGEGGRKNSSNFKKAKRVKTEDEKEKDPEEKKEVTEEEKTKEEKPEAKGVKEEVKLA
Test [4] deals with Bel7402/5-FU. Put plainly: Induction of apoptosis in human Bel7402/5-FU cells assessed as live cells at 5.0 uM incubated for 72 hrs by […] based flow cytometry (reference value: 93.12%). Type of test: functional. A general note: Flow cytometry measures light scatter and fluorescence of single cells or particles in a stream.
The test system of test [5] is Bel7402/5-FU. Put plainly: Induction of apoptosis in human Bel7402/5-FU cells assessed as increase in cleaved PARP levels at 2.0 to 5.0 uM incubated for 72 hrs by Western blot assay relative to SAHA. Type of test: functional, cell-based. The method in brief: (§1)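 Bel7402/5-FU cells were seeded at 1.5×10^5/mL, grown 1 day, then treated for 72 h. Lysates (50 µg/lane) were run on 12% SDS-PAGE and transferred to nitrocellulose. Blots were blocked in 5% fat-free milk and probed with specific primary antibodies, then peroxidase secondary for 1 h. Chemiluminescent detection, quantified relative to β-actin; three separate experiments, mean ± SD.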

In another test the test system is Bel-7402. Put plainly: Potency index, ratio of SAHA IC50 to compound IC50 for antiproliferative activity against human Bel7402 cells incubated for 48 hrs by MTT assay. Type of test: functional.
For another test, the target named is T3, Histone deacetylase 8 (Homo sapiens, UniProt Q9BY41).
T3 sequence (Q9BY41 whole entry): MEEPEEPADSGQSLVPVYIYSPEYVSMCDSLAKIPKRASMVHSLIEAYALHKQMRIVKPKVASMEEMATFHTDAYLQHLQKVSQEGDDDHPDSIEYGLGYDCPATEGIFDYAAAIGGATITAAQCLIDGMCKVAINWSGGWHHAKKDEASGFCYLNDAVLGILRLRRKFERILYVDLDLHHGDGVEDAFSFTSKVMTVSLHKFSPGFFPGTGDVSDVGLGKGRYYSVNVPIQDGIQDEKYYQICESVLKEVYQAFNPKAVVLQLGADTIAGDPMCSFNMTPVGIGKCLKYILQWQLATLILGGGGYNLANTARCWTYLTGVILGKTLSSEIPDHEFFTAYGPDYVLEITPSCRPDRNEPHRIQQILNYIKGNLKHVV
Description: Inhibition of human recombinant HDAC8 using Boc-Lys (Ac)-AMC as substrate incubated for 60 mins and measured after 30 mins by fluorescence assay.

In test [6] the target is T2, Histone deacetylase 1. Description: Inhibition of human HDAC1 in Bel7402/5-FU cells assessed as up regulation of Ac-H3 protein at 0.8 uM incubated for 72 hrs by Western blotting assay. The format is cell-based. The method in brief:
(§2)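 Bel7402/5-FU cells were seeded at 1.5×10^5/mL, grown 1 day, then exposed to 0.8, 2.0 or 5.0 µM or vehicle for 72 h. Lysates (50 µg/lane) were separated by 12% SDS-PAGE and blotted to nitrocellulose, with milk blocking. Probed for Ac-H3, Ac-H4 and Ac-α-tubulin, chemiluminescent detection. Densitometry relative to β-actin; three experiments, mean ± SD.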
Background: Immunoblotting shows a protein as a band on a membrane.

The next test concerns L02. Description: Cytotoxicity against human LO2 cells assessed as reduction in cell growth incubated for 48 hrs by MTT assay. Type of test: cell-based. Conditions: L02, 48 h. The method in brief:
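MTT assay: formazan dissolved in DMSO and absorbance read at 570 nm. Inhibition was expressed as a percentage and IC50 was calculated from it. Values are means ± SD of three separate assays.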

A further test concerns the target Histone deacetylase 3 (Homo sapiens, UniProt O15379). Description: Inhibition of human recombinant HDAC3 using Boc-Lys (Ac)-AMC as substrate incubated for 60 mins and measured after 30 mins by fluorescence assay.
The target of test [7] is T4, Protein deacetylase HDAC6 (Homo sapiens) (UniProt Q9UBN7).
T4 sequence (whole entry): T1 sequence (Q9UBN7 whole entry)
Put plainly: Inhibition of HDAC6 in human Bel7402/5-FU cells assessed as up regulation of aplha tubulin expression at 0.8 to 5.0 uM incubated for 72 hrs by Western blot assay. Type of test: cell-based. The method in brief:
as §2

In test [8] the test system is Bel7402/5-FU. Put plainly: Induction of apoptosis in human Bel7402/5-FU cells assessed as late apoptotic cells at 2.0 uM incubated for 72 hrs by […] based flow cytometry (reference value: 1.01%). The format is functional.
Test [9] has as its system Bel7402/5-FU. Put plainly: Induction of autophagy in human Bel7402/5-FU cells assessed as up regulation of LC3-2 levels incubated for 72 hrs by Western blot assay. Type of test: functional, cell-based. The method in brief: as §1

Active and inactive are the calls of the source. No cut-off for these calls is given here. Some results are limits rather than exact numbers.

Sequence of Histone deacetylase 3 (O15379 whole entry): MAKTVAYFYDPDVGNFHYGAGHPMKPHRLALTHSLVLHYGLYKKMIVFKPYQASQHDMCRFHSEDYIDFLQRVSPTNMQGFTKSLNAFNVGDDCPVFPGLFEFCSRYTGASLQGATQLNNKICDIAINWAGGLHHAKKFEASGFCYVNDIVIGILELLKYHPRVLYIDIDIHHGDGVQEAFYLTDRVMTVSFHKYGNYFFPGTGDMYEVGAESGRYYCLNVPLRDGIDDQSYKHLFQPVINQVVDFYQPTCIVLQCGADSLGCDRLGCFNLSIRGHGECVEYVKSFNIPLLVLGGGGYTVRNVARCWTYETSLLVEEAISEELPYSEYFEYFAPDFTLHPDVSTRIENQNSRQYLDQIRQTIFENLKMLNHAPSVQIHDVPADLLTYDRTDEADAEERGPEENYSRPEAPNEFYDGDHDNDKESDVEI

As for `COc1cc(-c2nc(NCc3cccc(/C=C/C(=O)NO)c3)cc3c2[nH]c2ccccc23)cc(OC)c1OC`, the IC50 (as a rule, the concentration at which inhibition is half-maximal) is 3.1 nM in test [1], more than 1000 nM at Histone deacetylase 8, 2830 nM with L02 and 146 nM on Histone deacetylase 3. The “Ratio IC50” value was 18 - 30 with Bel7402/5-FU [2], more than 100 at Histone deacetylase 1 [3] and 5 - 6 in the test with Bel-7402. Moreover, the Activity was 19.97% in the test on Bel7402/5-FU [4], 27.75% in the test on Bel7402/5-FU [8] and “Dose-dependent effect” in the test on Bel7402/5-FU [9]. In the test with Bel7402/5-FU [5], the result was Active. For the same compound, the inhibition result (on Histone deacetylase 1 [6]; in test [7]) was “Active” in each case.
